Tested on: MS2 coat protein
Experiment: apparent Kd, MS2 coat protein; higher = weaker binding; RNA-MaP array; FMN 200 µM where present
Procedure, shortened: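 Two titrations, one without ligand and one with constant ligand, were run with SNAP-549-labelled MS2 coat protein from 0.7 or 1.5 nM, doubling to 3 µM. The targets were designs transcribed by stalled E. coli RNA polymerase on Illumina sequencing-chip clusters, in 100 mM Tris-HCl pH 7.5, 80 mM KCl, 4 mM MgCl2, BSA, DTT, yeast tRNA and Tween-20. The apparent Kd is the median of filtered per-cluster binding-curve fits, with green signal normalised to red-channel RNA signal and control-cluster median Fmax.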

[1] = designed as: ON switch for flavin mononucleotide, no ligand
[2] = ligand present: flavin mononucleotide, designed as: ON switch for flavin mononucleotide
[3] = designed as: OFF switch for flavin mononucleotide, no ligand
[4] = ligand present: flavin mononucleotide, designed as: OFF switch for flavin mononucleotide

Sequence: UGGUACAUGGGAGGAUAUCAUGAACUUACAUGAGGAUCACCCAUGUCGAUGGAGACAUCGGAGAUUGAGAAGGCCCAUGUACCU
- apparent Kd [1]: 77.6 nM
- apparent Kd [2]: 22.4 nM

Sequence: AGCUGUGGCCGAGGAUAUACAUCCUUUAUAACCGAUGAAUAUCAUCGGACAUGAGGAUCACCCAUGUAGAAGGCGGUCUCAGCA
- apparent Kd [3]: 149 nM
- apparent Kd [4]: 750 nM

Sequence: GGAAAUCGUGUAGGAUAUGCAUGGCGAAGCUACGCAGAAGGACAUGAGGAUCACCCAUGUUAUAGCGUCCGAGAAAGGAUGCAA
- apparent Kd [3]: 11 nM
- apparent Kd [4]: 67.4 nM

Sequence: AUAGUGCCGGAGAAGGACGUACCACAUGUUGAUCACCGAUAUAAGGAACGUAGGAUAUUCGACAUGAGGAUCACCCAUGUGGAU
- apparent Kd [1]: 101 nM
- apparent Kd [2]: 64.7 nM

Sequence: GCUAUCGAUGUAGGAUAUGCUAUAGAAACUAUGGCAGAAGGACAUGAGGAUCACCCAUGUCAAUGGAUGGAGAGAAGAGAUGGC
- apparent Kd [3]: 26.7 nM
- apparent Kd [4]: 68.7 nM

Sequence: CAUUCAAGCCAGAAGGAGUACACUACAUGAGGAUCACCCAUGUCUAAUACUAGGAUAUGGGCAUCUGGUAAUGUCUAAGGUGCG
- apparent Kd [1]: 111 nM
- apparent Kd [2]: 128 nM

Sequence: AAGUCAGCAGGAUAUGCGAUGUUGUGCUAGAUAGCGUGACCACAUGAGGAUCACCCAUGUAGAAGGGCUGGCUA
- apparent Kd [3]: 30.9 nM
- apparent Kd [4]: 20.2 nM

Sequence: AUAUAACCUAGCAAAAUUUAAUAACAUGAGGAUCACCCAUGUAGAAGGCUGUCCUAAAAUAGGACAGAGGAUAUACGUGCUAGG
- apparent Kd [3]: 5.43 nM
- apparent Kd [4]: 6.73 nM

Sequence: UUAUGUGUUGUAGGAUAUCAUUAGAUUUGUAAUUUAAUUGUAAUUUAUAUAUGAGAAGGACAUUUACAUGAGGAUCACCCAUGU
- apparent Kd [3]: 22.3 nM
- apparent Kd [4]: 13.4 nM

Sequence: AGCGUACAAGCUAACAUGAGGAUCACCCAUGUGGACUCAUGCGAGGAUAUCGGGAAGGAGGAUUCCGAGAAGGUGCGGUGAGCC
- apparent Kd [1]: 148 nM
- apparent Kd [2]: 38.1 nM

Sequence: CGCAAAGAUGGGUUUAAUGGAGCAUAGGAUAUGCUUGUACAUGAGGAUCACCCAUGUAAUAUUGUGCAGAAGGGUGCAUUUGCG
- apparent Kd [1]: 293 nM
- apparent Kd [2]: 74.3 nM

Sequence: AAAAAUCCAGCGCAGGAUAUCGCAGGGUGCACAUGAGGAUCACCCAUGUGUACCCAAACACCCUGCGAGAAGGGCGUUGGAAAAAA
- apparent Kd [1]: 11.2 nM
- apparent Kd [2]: 9.68 nM

Sequence: AUAUCUUACCAAGGAUAUUUAAGAUUUGUGUAGACAUGAGGAUCACCCAUGUGGCGUUAGUCACGGGAGAAGGUGGUUUGAUAU
- apparent Kd [1]: 140 nM
- apparent Kd [2]: 648 nM

Sequence: AUGUAUCGCCUCGAGGAUAUCCUGUCAUGCACAUGAGGAUCACCCAUGUAAGAGCGAGUUUAAUGGGAGAAGGCGAGUUCUCGGU
- apparent Kd [1]: 111 nM
- apparent Kd [2]: 35 nM

Sequence: AAUAACAGAGGAUAUACUAUUUUAUGUGUUUGUUAUUUUAAACAUGAGGAUCACCCAUGUAGAAGGCUGAUUGA
- apparent Kd [3]: 46.7 nM
- apparent Kd [4]: 46.6 nM

Sequence: GAUAGGACAGAGAAGGACAUAGCUAGAGAUACUAGCAUAAGAACCUUCACAUGAGGAUCACCCAUGUAGGAUAUCUGUCCUAUC
- apparent Kd [3]: 3.74 nM
- apparent Kd [4]: 4.85 nM

Sequence: AUCCUACAUGAGGAUCACCCAUGUGACGCCUCGAUAGGAUAUGCGUGUGCCUUGGCGCAUGCAGAAGGAUUGUUGC
- apparent Kd [1]: 149 nM
- apparent Kd [2]: 195 nM

Sequence: UCAGGCUUCGAGAAGGACAUGAGGAUCACCCAUGUGCGUGUGAAGCAGCCAAAAGGCUGCAUCAUGUAGGAUAUCGGAGUCUGC
- apparent Kd [3]: 81.8 nM
- apparent Kd [4]: 552 nM

Sequence: GCGCACUAAGUGAGGAUAUCGUUUAUUUUUAGGAUCGAGAAGGCACAUGAGGAUCACCCAUGUUUGACGUGCGC
- apparent Kd [3]: 20.9 nM
- apparent Kd [4]: 14.1 nM

Sequence: AAUUGACAUGAGGAUCACCCAUGUCCACCAAACGGAGGAUAUUGGGCGGCAAAACGUUGUUAAGAAGGCCGAAAUU
- apparent Kd [1]: 34.1 nM
- apparent Kd [2]: 88.3 nM

Sequence: CAAUAACCCUCAUGUACCUGAGGACAUGAGGAUCACCCAUGUAAGGAUAUAGCCAUUAAAUCUAACUAGAAGGUAUAAAUAACC
- apparent Kd [3]: 1090 nM
- apparent Kd [4]: 552 nM

Sequence: GGACGUAAAGAGAAGGGCUACUGGUUGAAACCUGCGGCCUCUGGAACAUGAGGAUCACCCAUGUAGCAGGAUAUCUUUGCACCA
- apparent Kd [3]: 157 nM
- apparent Kd [4]: 26.7 nM

Sequence: CAUUGGUAAGGAUAUGAAUCGAUCUCAGAAAUGAGAUCGAUUCAGAAGGUACAUGAGGAUCACCCAUGUUGAUG
- apparent Kd [3]: 27.8 nM
- apparent Kd [4]: 72.9 nM

Sequence: UCCUUGUCCUGAGGAUAUCCGUGGUUACCGAAAGGAGAAGGCAGGACAUGAGGAUCACCCAUGUACCCAGAAAACGUGCAGAGU
- apparent Kd [3]: 125 nM
- apparent Kd [4]: 381 nM

Sequence: AACAGUGCUAAUAAAUAAGAUCUACAUGAGGAUCACCCAUGUAAGGAUAUCGUCAGGAAUACUGACGAGAAGGUACAUGCACUG
- apparent Kd [3]: 15 nM
- apparent Kd [4]: 25.9 nM

Sequence: AGUGUCAUCGAGAAGGCCUCAUGAACAUGAGGAUCACCCAUGUAAAAUGGGAGGAUAUCGAUGAUACAGCUACGUUUCGUAGCA
- apparent Kd [1]: 74.4 nM
- apparent Kd [2]: 28.5 nM

Sequence: ACAAGAUCAGGAUAUACAUGAGGAUCACCCAUGUAUUUCAAAAAGGGACUUUCUUUAUGUAGAAGGGAUCUUGU
- apparent Kd [3]: 50.8 nM
- apparent Kd [4]: 67.2 nM

Sequence: GGGUACAUCGGAGGAUAUCAUGUAAAUACAUGAGGAUCACCCAUGUCGAUCGAGACAUCGGAGAUUGAGAAGGCCGAUGUACCG
- apparent Kd [1]: 163 nM
- apparent Kd [2]: 286 nM

Sequence: CUGAGCAAUGUAGGAUAUCGACUGGAUAACAGUCGAGAAGGACAUGAGGAUCACCCAUGUAAAUGAGUGAAUAAUAAAGCUCAG
- apparent Kd [3]: 1070 nM
- apparent Kd [4]: 331 nM

Sequence: CUGCGCUAGGAGAAGGGCUAGAGUGUGAUAUAUUUGCCCGCGAGCACAUGAGGAUCACCCAUGUAGCAGGAUAUCCAAGCCGAU
- apparent Kd [3]: 8.03 nM
- apparent Kd [4]: 16.5 nM

Sequence: UGACGAGUAGGAUAUUGGACUUGCGACAUGAGGAUCACCCAUGUGACGUCAACGUGGCACCAAGAAGGGCUACGUC
- apparent Kd [3]: 68.1 nM
- apparent Kd [4]: 46.9 nM

Sequence: ACUUAAAUACCCAAAAGUCGGGCGGAGGAUAUGGAGCUUCCACCACAUGAGGAUCACCCAUGUCUUCAGAAGGCCGCCCUUGGA
- apparent Kd [2]: 11.2 nM

Sequence: CAUUAAUAGUAGAAGGGUCAAGUUUUGGGUAGGGCAGGAUAUACGAACAAGAAACAUGAGGAUCACCCAUGUGUCCAUGUCAUG
- apparent Kd [3]: 33.9 nM
- apparent Kd [4]: 29.6 nM

Sequence: GUAUCUUACCAAGGAUAUUUAAGAUUAGUGUAGACAUGAGGAUCACCCAUGUGGCCUUAGUCACGGGAGAAGGUGGUUUGAUAC
- apparent Kd [1]: 312 nM
- apparent Kd [2]: 70.9 nM

Sequence: CUGAUGUUAGGAUAUCAGGCGCCCGCCACUAGCAAGGCGCAUGAGAAGGGACAUGAGGAUCACCCAUGUAGUAA
- apparent Kd [3]: 28.1 nM
- apparent Kd [4]: 50 nM

Sequence: AAUAUGUUGCAGAAGGCCAUGUUGUGGUAGUACCUCAUGACAUGAGGAUCACCCAUGUCUGUGUUGGAGGAUAUGCAAUAUAUU
- apparent Kd [3]: 7.24 nM
- apparent Kd [4]: 12.3 nM

Sequence: AAAUCAGCAGGAUAUGCGAUGUUGUGCUAGAUAGCGGGACCACAUGAGGAUCACCCAUGUAGAAGGGCUAGAUA
- apparent Kd [3]: 51.4 nM
- apparent Kd [4]: 18.9 nM

Sequence: ACUUUUUAUGGACAUGAGGAUCACCCAUGUGCCUUGGGCCUCAAGGAUAUAGUAAUUGUCGUGUACUAGAAGGUGAAGCCAUUA
- apparent Kd [1]: 77.2 nM
- apparent Kd [2]: 27.9 nM

Sequence: AACAUCCAAGCGCCCGGGUGGAGGAGAAGGCGGACAUGAGGAUCACCCAUGUGCAGCCACAAGUCCGAGGAUAUCCUUUGUGUU
- apparent Kd [3]: 10.6 nM
- apparent Kd [4]: 20.2 nM

Sequence: UAUUUAAUCAUAGGAUAUAGUGUGAAAUUUGGACUAGAAGGAUGUAACAUGAGGAUCACCCAUGUGGUAAGUGGGACACAGUGA
- apparent Kd [1]: 106 nM
- apparent Kd [2]: 177 nM

Sequence: GGUACCAUCACAGGAUAUGCAAUCCUUUGGGUUGCAGAAGGGUGUAACAUGAGGAUCACCCAUGUGGUGCCAGGGCGUGAGCCC
- apparent Kd [1]: 423 nM
- apparent Kd [2]: 44.5 nM

Sequence: CUGGUGUGAGGAUAUCAAAGACCUCGGGAUAGUAGCGAGGAUGAGAAGGCACAUGAGGAUCACCCAUGUAACAA
- apparent Kd [3]: 20.9 nM
- apparent Kd [4]: 33.8 nM

Sequence: AAGGAGUAAGGAUAUGCUGCUCGUCACUUGCGUGAUGAGUAGCAGAAGGUACAUGAGGAUCACCCAUGUAAAAA
- apparent Kd [3]: 24.5 nM
- apparent Kd [4]: 18.3 nM

Sequence: UAAUAGUGUGUUAGGAUAUGCUGGUCGAAAGAUCAGCAGAAGGAACAUGAGGAUCACCCAUGUAGAGUAUUUUA
- apparent Kd [3]: 21.3 nM
- apparent Kd [4]: 62.4 nM

Sequence: UUACGGAUAGAGGAUAUAUUAAGGAAAGUUUCGAUAGAAGGCUAGACAUGAGGAUCACCCAUGUAUAUUGGGAU
- apparent Kd [3]: 131 nM
- apparent Kd [4]: 151 nM

Sequence: CAUGUCCUCACAGGAUAUGCACCACUUUGUGGUGCAGAAGGGUGGAUACAUGAGGAUCACCCAUGUGGACAUGAUAUAUUUAAU
- apparent Kd [1]: 608 nM
- apparent Kd [2]: 57.2 nM

Sequence: UGUCGGAGCAGAGGAUAUUACAUGAGGAUCACCCAUGUAUGAACCAAUAGCUGGAAACAACAAUGUAAGAAGGCUGCUCCGACA
- apparent Kd [3]: 7.22 nM
- apparent Kd [4]: 38.8 nM

Sequence: CCCUCACAUGAGGAUCACCCAUGUCCUAGCCCGUCAGGAUAUAGCCCGCAUCCGCUGCGGCUAGAAGGGACAGCUG
- apparent Kd [1]: 190 nM
- apparent Kd [2]: 141 nM

Sequence: AGUGCGUAUGUGAGGAUAUGCUGGUCCUUGGAUCGGCAGAAGGCACAUGAGGAUCACCCAUGUGGUGUCGUACC
- apparent Kd [3]: 244 nM
- apparent Kd [4]: 34 nM

Sequence: CGUUCAGCGAACGAUACGAAUGGACAUGAGGAUCACCCAUGUAGAAGGACAGGAGAAUAACGACUGUAGGAUAUACAUUUAGUG
- apparent Kd [3]: 41.1 nM
- apparent Kd [4]: 84.8 nM

Sequence: AAGAAGGACGCAGGAUAUCCAGGACCUCCCGCAGGAGAAGGGCGAGACAUGAGGAUCACCCAGACAUGAGGAUCACCCAUGUAG
- apparent Kd [3]: 37.4 nM
- apparent Kd [4]: 37.1 nM

Sequence: UUUUAACAUGAGGAUCACCCAUGUGAGGAUAUCGAAAUUUAUAUUAAUAUUUAUAAUACGAGAAGGCACAUUUU
- apparent Kd [3]: 85 nM
- apparent Kd [4]: 90.6 nM

Sequence: CGGAGGUCAGGAUAUGCAUGGCGGGACUUGCGUCGUGGCGUGCAGAAGGGACAUGAGGAUCACCCAUGUGGAGU
- apparent Kd [3]: 147 nM
- apparent Kd [4]: 216 nM

Sequence: GGAUGUCAAAGACAUCCAAAUCGAACAUGAGGAUCACCCAUGUAGGAUAUGCUACUCAAAGAGUAGCAGAAGGACAUGUGCUUU
- apparent Kd [3]: 41.5 nM
- apparent Kd [4]: 223 nM

Sequence: GGCAUGUAAGGAUAUGUCCCUGAGUGCUUUGCGCUCAGGAAACAGAAGGUACAUGAGGAUCACCCAUGUGAUAA
- apparent Kd [3]: 725 nM
- apparent Kd [4]: 75.9 nM

Source: the EternaBench riboswitch data
